According to ChEMBL document CHEMBL1134284, “The biological effects of structural variation at the meta position of the aromatic rings and at the end of the alkenyl chain in the alkenyldiarylmethane series of non-nucleoside reverse transcriptase inhibitors” (J Med Chem, 2001):
pEC50, pIC50: −log10 of the molar value.

Experiments:
[1] = Antiviral activity against Ba-L monocyte tropic isolate strain in monocyte; type: functional; settings: Homo sapiens
Procedure, shortened: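 Monocytes isolated from hepatitis- and HIV-seronegative donors by Ficoll-Hypaque gradient, cultured 6 days into macrophages, then infected with Ba-L. Medium RPMI 1640 with 10% FBS, 2 mM glutamine, penicillin/streptomycin. Replication read as p24 antigen by ELISA 6 days postinfection. […] Run in triplicate, with AZT as positive control.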

CCRF-CEM [2] = assay: Antiviral activity against site directed 4X AZT resistant isolate HIV-1 L100I in CEM cells; type: functional, cell-based, Homo sapiens
Procedure, shortened: (§1)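 CEM-SS cells infected with low-cytopathicity site-directed RT-mutant NL4-3 clones (A98G, L74V, 4XAZT = D67N/K70R/T215Y/K219Q, 4XAZT/L100I). Replication was quantified by p24 ELISA rather than cytoprotection. […] Triplicate, variation of mean about 10%.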

CCRF-CEM [3] = assay: Antiviral activity against site directed 4X AZT resistant isolate HIV-1 in CEM cells; type: functional, cell-based, Homo sapiens; settings: Homo sapiens, CCRF-CEM
CCRF-CEM [4] = assay: Antiviral activity against site directed resistant isolate HIV-1 K101E in CEM cells; type: functional, cell-based, Homo sapiens
CCRF-CEM [5] = assay: Antiviral activity against site directed resistant isolate HIV-1 K103N in CEM cells; type: functional, cell-based, Homo sapiens
Procedure, shortened: (§2)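 CEM-SS cells in RPMI 1640 with 10% heat-inactivated FBS were infected with NL4-3 molecular clones carrying site-directed RT mutations. Cytoprotection from virus-induced syncytial killing was read by MTS/phenazine ethosulfate reduction (A490) 6 days after infection. […] Triplicate, variation of mean about 10%.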

CCRF-CEM [6] = assay: Antiviral activity against site directed resistant isolate HIV-1 L100I in CEM cells; type: functional, cell-based, Homo sapiens; procedure, shortened: as §2
CCRF-CEM [7] = assay: Antiviral activity against site directed resistant isolate HIV-1 L74V in CEM cells; type: functional, cell-based, Homo sapiens; procedure, shortened: as §1
CCRF-CEM [8] = assay: Antiviral activity against site directed resistant isolate HIV-1 V106A in CEM cells; type: functional, cell-based, Homo sapiens; procedure, shortened: as §2
CCRF-CEM [9] = assay: Antiviral activity against site directed resistant isolate HIV-1 Y181C in CEM cells; type: functional, cell-based, Homo sapiens; procedure, shortened: as §2
CCRF-CEM [10] = assay: Antiviral activity against site directed resistant isolate HIV-1 Y188C in CEM cells; type: functional, cell-based, Homo sapiens; procedure, shortened: as §2
CCRF-CEM [11] = assay: Antiviral activity against site directed resistant isolates in HIV-1 A98G CEM cells; type: functional, cell-based, Homo sapiens; procedure, shortened: as §1
CCRF-CEM [12] = assay: Antiviral activity against site directed wild-type enzyme isolate HIV-1 NL4-3WT in CEM cells; type: functional, cell-based; settings: Homo sapiens
Procedure, shortened: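 Wild-type NL4-3 in CEM-SS cells, measured both by MTS cytoprotection 6 days after infection and by p24 ELISA. The IC50 is the mean of the two methods' values.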

[13] = system: Human immunodeficiency virus type 1 (RF/HAT ISOLATE); assay: Inhibitory concentration for cytopathicity of HIV-1RF in CEM-SS cells; type: functional, organism-based; settings: Human immunodeficiency virus 1, RF
Procedure, shortened: (§3)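 CEM-SS cells kept in RPMI 1640 with 10% heat-inactivated FBS, 2 mM glutamine, penicillin/streptomycin. Microtiter assay with cytopathic HIV-1 RF, or mock infection for toxicity. Viability read by MTS/phenazine ethosulfate reduction (absorbance 490 nm) 6 days after infection. […] Triplicate.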

CEM-SS = assay: Concentration required for cytotoxicity against mock infected CEM-SS cells; type: functional; settings: Homo sapiens; procedure, shortened: as §3
PBL = assay: (§4) Antiviral activity against ROJO virus strain in PBLs (peripheral blood lymphocytes); type: functional, cell-based; settings: Homo sapiens
Procedure, shortened: (§5)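 PBMCs isolated from hepatitis- and HIV-seronegative donors by Ficoll-Hypaque gradient and stimulated 3 days with phytohemagglutinin/IL-2. Infected with pediatric low-passage clinical isolates or NIAID subtype isolates, in RPMI 1640 with 10% FBS, 2 mM glutamine, penicillin/streptomycin. Replication read as supernatant reverse transcriptase activity. […] Run in triplicate, with AZT as positive control.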

[14] = Antiviral activity against SLKA virus strain in PBLs (peripheral blood lymphocytes); type: functional, cell-based; settings: Homo sapiens; procedure, shortened: as §5
[15] = Antiviral activity against TEKI virus strain in PBLs (peripheral blood lymphocytes); type: functional, cell-based; settings: Homo sapiens; procedure, shortened: as §5
[16] = Antiviral activity against WEJO virus strain in PBLs (peripheral blood lymphocytes); type: functional, cell-based; settings: Homo sapiens; procedure, shortened: as §5
[17] = Antiviral activity against multi drug resistant MDR 769 strain in PBLs (peripheral blood lymphocytes); type: functional, cell-based; settings: Homo sapiens
Procedure, shortened: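 PBMC from hepatitis- and HIV-seronegative donors isolated by Ficoll-Hypaque gradient and stimulated 3 days with phytohemagglutinin/IL-2 before infection. Medium RPMI 1640 with 10% FBS, 2 mM glutamine, penicillin/streptomycin. Replication read as supernatant reverse transcriptase activity. […] Run in triplicate, SD within triplicate under 10%; AZT positive control.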

[18] = Antiviral activity against subtype isolate A strain in PBLs (peripheral blood lymphocytes); type: functional, cell-based; settings: Homo sapiens; procedure, shortened: as §5
[19] = Antiviral activity against subtype isolate B strain in PBLs (peripheral blood lymphocytes); type: functional, cell-based, Homo sapiens; settings: Homo sapiens; procedure, shortened: as §5
[20] = Antiviral activity against subtype isolate C strain in PBLs (peripheral blood lymphocytes); type: functional, cell-based; settings: Homo sapiens; procedure, shortened: as §5
[21] = Antiviral activity against subtype isolate D strain in PBLs (peripheral blood lymphocytes); type: functional, cell-based; settings: Homo sapiens; procedure, shortened: as §5
[22] = Antiviral activity against subtype isolate E strain in PBLs (peripheral blood lymphocytes); type: functional, cell-based; settings: Homo sapiens
[23] = Antiviral activity against subtype isolate F strain in PBLs (peripheral blood lymphocytes); type: functional, cell-based, Homo sapiens; settings: Homo sapiens; procedure, shortened: as §5
[24] = Antiviral activity against subtype isolate G strain in PBLs (peripheral blood lymphocytes); type: functional, cell-based; settings: Homo sapiens; procedure, shortened: as §5
[25] = Antiviral activity against subtype isolate O strain in PBLs (peripheral blood lymphocytes); type: functional, cell-based, Homo sapiens; settings: Homo sapiens; procedure, shortened: as §5
[26] = biological target: Human immunodeficiency virus type 1 reverse transcriptase (Human immunodeficiency virus 1, UniProt Q72547); assay: Inhibitory activity against HIV-1 Reverse Transcriptase with rCdG as the template primer
Procedure, shortened: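 Cell-free assay with purified recombinant HIV-1 RT (p66/p51 dimer). Activity measured as [32P]GTP incorporation into the poly(rC)/oligo(dG) homopolymer template/primer. IC50 is reported as inhibition of enzyme activity.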

[27] = Ratio of CC50/EC50 was determined; settings: read-out: TI
Procedure, shortened: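 HIV-1 RF–infected CEM-SS cells (RPMI 1640, 10% heat-inactivated FBS, 2 mM glutamine, penicillin/streptomycin), plus mock-infected CEM-SS in parallel. Cell killing and viability were read by MTS/phenazine ethosulfate reduction at 490 nm 6 days after infection. […] Index = CC50 ÷ EC50. Triplicate tests.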

CCRF-CEM [28] = assay: Antiviral activity against site directed resistant isolate HIV-1 V179D in CEM cells; type: functional, cell-based, Homo sapiens; procedure, shortened: as §2
[29] = as §4; type: functional, cell-based; settings: Homo sapiens; procedure, shortened: as §5

Compound | pIC50 [1] | pIC50 (CCRF-CEM [2]) | pIC50 (CCRF-CEM [3]) | pIC50 (CCRF-CEM [4]) | pIC50 (CCRF-CEM [5]) | pIC50 (CCRF-CEM [6]) | pIC50 (CCRF-CEM [7]) | pIC50 (CCRF-CEM [8]) | pIC50 (CCRF-CEM [9]) | pIC50 (CCRF-CEM [10]) | pIC50 (CCRF-CEM [11]) | pIC50 (CCRF-CEM [12]) | pEC50 [13] | CC50 (CEM-SS) | pIC50 [14] | pIC50 [15] | pIC50 [17] | pIC50 [18] | pIC50 [19] | pIC50 (CCRF-CEM [28]) | further results
CCOC(=O)CCCC=C(c1cc(Cl)c(OC)c(C(=O)OC)c1)c1cc(Cl)c(OC)c(C(=O)OC)c1 | 5.05 | 6.43 | 7.12 | 6.79 | 6.57 | 7.10 | 6.05 | 4.99 | 4.72 | 5.39 | 7.89 | 6.24 | 8.00 | 16 µM | 6.05 | 6.00 | 4.34 | 6.70 | 4.90 | 5.64 | pIC50 (PBL): 6.41; pIC50 [16]: 6.15; pIC50 [20]: 6.09; pIC50 [21]: 6.82; pIC50 [22]: 6.70; pIC50 [23]: 6.52; pIC50 [24]: 6.10; pIC50 [25]: 4.52; pIC50 [26]: 6.63; selectivity ratio [27]: 1600
CCOC(=O)CCCC=C(c1cc(Br)c(OC)c(C(=O)OC)c1)c1cc(Br)c(OC)c(C(=O)OC)c1 | 5.36 | 6.43 | 7.15 | 6.02 | 6.34 | 7.82 | 6.45 | 5.15 | 5.36 | 5.74 | 7.82 | 6.36 | 8.15 | 16.5 µM | 5.96 | 6.00 | 5.20 | 6.70 | 5.31 | 5.60 | pIC50 [29]: 6.70; pIC50 [20]: 6.82; pIC50 [21]: 7.52; pIC50 [22]: 7.00; pIC50 [23]: 6.12; pIC50 [24]: 6.40; pIC50 [25]: 4.68; pIC50 [26]: 6.44; selectivity ratio [27]: 2360
Cc1ccnc2c1NC(=O)c1cccnc1N2C1CC1 [NEVIRAPINE] | – | 6.68 | 8.10 | 8.30 | 5.84 | 6.74 | 7.21 | 5.73 | 5.08 | 5.08 | 6.65 | 7.54 | – | – | – | – | – | – | – | 7.15 | –
